Columns and labels:
[1] = target: T1, human serum albumin (HSA) (Homo sapiens, UniProt P02768); assay: ANS fluorescence binding and competition on HSA; settings: for displacement of ANS from HSA: 2.5 μM HSA with 5 or 100 μM ANS
Method in brief: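 Fluorescence competition with 2.5 μM HSA and 5 or 100 μM ANS. The test compound was titrated over a concentration range. Excitation was 360 nm, with emission read at 460 and 480 nm to detect blue shifts. Signals were normalised between ANS alone (minimum) and HSA:ANS (maximum). ANS stoichiometry and affinity on HSA were set beforehand by a Sudlow-type titration.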

[2] = target: T1, human serum albumin (HSA); assay: 13C-oleic acid displacement assay on HSA; type: binding; settings: 250 μM HSA, 1.5 mM OA
Method in brief: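 Recombinant globulin- and fatty-acid-free HSA at 250 μM in 20 mM NaPO4 pH 7.6, 50 mM NaCl in 99.9% D2O, held 37 °C 30 min. 13C-oleic acid (100 mM stock in DMSO-d6, warmed 50 °C 10 min) added to 1.5 mM final, then 37 °C 2 h. {13C–1H}-HSQC recorded with and without test compound at 298 K; site peaks A–H losing intensity mark displacement.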

[3] = Dynamic light scattering of aggregates/micelles; type: physicochemical; settings: for aggregate size range (DLS intensity profile): 500 μM, 2.5% DMSO; for aggregates detectable by DLS in presence of HSA: with HSA
[4] = target: T2, EPAC1CBD (cAMP-binding domain of hEPAC1, residues 149–318) (Homo sapiens, UniProt O95398); assay: NH-HSQC chemical shift titration of EPAC1CBD
T2 sequence (O95398 149-318 isoform O95398-3): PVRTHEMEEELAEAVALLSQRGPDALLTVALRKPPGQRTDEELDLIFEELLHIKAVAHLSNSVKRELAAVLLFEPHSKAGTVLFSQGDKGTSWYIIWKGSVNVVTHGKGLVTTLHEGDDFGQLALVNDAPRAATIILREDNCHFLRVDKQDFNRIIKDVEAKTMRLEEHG
Method in brief: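 100 μM human EPAC1 CBD (residues 149–318) in Tris NMR buffer was titrated with test compound, with or without HSA, and read by 1H-15N HSQC. DMSO was 0.5% per 100 μM compound. Compounded chemical-shift changes from 35 residues were least-squares fitted at 1:1, with ΔCCSmax free or fixed, to give Kd or apparent Kd. Peak intensities were normalised to the compound-free sample and averaged (I/I0).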

[5] = target: human serum albumin (HSA) Sudlow sites (Homo sapiens, UniProt P02768); assay: Fluorescence competition with dansylated amino acids; type: binding
human serum albumin (HSA) Sudlow sites, sequence (P02768 25-609): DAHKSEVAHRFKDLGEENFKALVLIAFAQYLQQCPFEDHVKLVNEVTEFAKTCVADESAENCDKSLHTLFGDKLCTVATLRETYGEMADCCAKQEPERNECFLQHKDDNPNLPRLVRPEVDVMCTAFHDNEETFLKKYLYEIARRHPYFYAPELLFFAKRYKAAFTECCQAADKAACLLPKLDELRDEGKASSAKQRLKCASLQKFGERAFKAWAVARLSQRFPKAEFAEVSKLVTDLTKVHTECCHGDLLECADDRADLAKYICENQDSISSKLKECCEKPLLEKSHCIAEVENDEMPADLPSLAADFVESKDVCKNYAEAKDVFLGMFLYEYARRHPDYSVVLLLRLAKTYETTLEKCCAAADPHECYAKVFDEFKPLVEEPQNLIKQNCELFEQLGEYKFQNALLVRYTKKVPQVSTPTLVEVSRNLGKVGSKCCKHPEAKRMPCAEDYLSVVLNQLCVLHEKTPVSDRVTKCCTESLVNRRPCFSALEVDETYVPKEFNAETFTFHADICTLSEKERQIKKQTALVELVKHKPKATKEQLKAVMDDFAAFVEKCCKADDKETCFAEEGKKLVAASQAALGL
Method in brief: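 Dansylated arginine (Sudlow site 1, 1:1) or dansylated phenylalanine (sites 1 and 2) fluorescence with recombinant fatty-acid-free HSA on a plate reader. Excitation was 370 for both probes, with emission at 460 (DanR) or 480 nm (DanF). Probe affinity and stoichiometry came from direct titration. Competitions used 2.5 μM HSA with 100 μM probe and were least-squares fitted assuming no extra sites.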

EPAC1CBD [6] = target: T3, EPAC1CBD (Homo sapiens, UniProt O95398); assay: Nonspecific interaction with EPAC1CBD by global NH-HSQC intensity losses; type: binding; settings: for type of aggregation-based inhibitor: NMR intensity losses and DLS
T3 sequence (O95398 149-318 isoform O95398-3): T2 sequence (O95398 149-318 isoform O95398-3)

EPAC1CBD [7] = target: T3, EPAC1CBD; assay: DLS volume profile of EPAC1CBD in presence of ESIs; type: binding
[8] = Transmission electron microscopy of aggregates; type: physicochemical; settings: 200 μM
Method in brief: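 Aggregate samples were applied to 400-mesh copper grids freshly coated with continuous amorphous carbon and glow-discharged at 5 mA for 15 s beforehand. Grids were imaged by transmission electron microscopy on a side-mounted cooled 4-megapixel CCD camera.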

[9] = SPR on nonfunctionalized gold nanoparticle sensor; type: physicochemical; settings: for SPR signal relative to DMSO control: 50 μM and 250 μM, 1.25% DMSO

T1 sequence (P02768 25-609): as above

O=S(=O)(O)c1cccc2cccc(Nc3ccccc3)c12 [ANS, 8-anilinonaphthalene-1-sulfonic acid]
ANS binding stoichiometry and affinity for HSA ([1]; Scatchard plot): binds up to four sites on HSA with low micromolar affinity

C[C@@H]1CCc2c(cc(Br)c(F)c2Br)N1C=O [CE3F4R]
displacement of 13C-oleic acid from HSA [2]: displace OA at multiple sites | aggregate size range (DLS intensity profile) [3]: 90–600 nm | coaggregate size with TX (DLS) ([3]; TX:CE3F4R 1:2 (0.0075% TX, 200 μM CE3F4R)): around 70 nm | aggregates detectable by DLS in presence of HSA [3]: no detectable aggregates in the presence of HSA | increase of apparent Kd for EPAC1CBD binding caused by HSA ([4]; CE3F4R titration with vs without HSA): 5–10 fold | concentration at which dissociation from EPAC1CBD starts ([4]; presence of HSA): ≥ 750 µM | displacement of dansylated amino acids from HSA ([5]; concentrations below CAC): ineffective at displacing either of the dansylated amino acids from HSA | EPAC1CBD NH-HSQC signal/intensity loss (EPAC1CBD [6]): no more than that caused by DMSO | type of aggregation-based inhibitor (EPAC1CBD [6]): Type A | displacement of ANS from HSA [1]: unable to displace ANS | change of EPAC1CBD DLS volume profile (EPAC1CBD [7]; below or above CAC): does not result in any major change in the volume profile of EPAC1CBD | aggregate morphology (TEM) [8]: more amorphous morphology | SPR signal relative to DMSO control [9]: no significant change in SPR signal

Triton X-100 [TX]
average aggregate/micelle diameter (DLS) ([3]; compound in isolation): about 10 nm | EPAC1CBD NH-HSQC signal/intensity loss (EPAC1CBD [6]): no significant chemical shift changes or intensity losses

CC(C)(C)c1cc(C(=O)/C(C#N)=N/Nc2cccc(Cl)c2)no1 [ESI-09]
displacement of 13C-oleic acid from HSA [2]: displace OA at multiple sites | aggregate size range (DLS intensity profile) [3]: 90–600 nm | aggregates detectable by DLS in presence of HSA [3]: no detectable aggregates in the presence of HSA | EPAC1CBD chemical shift changes with HSA relative to those without HSA ([4]; 100 μM ESI-09): < 20% | reduction of average chemical shift changes with HSA vs without HSA ([4]; ESI-09 concentration yielding similar intensity losses): ~ 30% | EPAC1CBD NH-HSQC signal/intensity loss (EPAC1CBD [6]): substantial signal losses for EPAC1CBD peaks | type of aggregation-based inhibitor (EPAC1CBD [6]): type B | ESI-09 concentration giving similar signal loss in presence of HSA (EPAC1CBD [6]; compared with 100 μM ESI-09 without HSA): around 400 μM | increase of EPAC1CBD HSQC intensities in presence of HSA (EPAC1CBD [6]; most ESI-09 concentrations): 30–40% | displacement of ANS from HSA [1]: can fully displace even large excesses of ANS at low micromolar concentrations | increase of EPAC1CBD size profile (DLS) (EPAC1CBD [7]; ESI concentration above CAC): up to 5 nm | aggregate morphology (TEM) [8]: spherical micellar morphology | SPR signal relative to DMSO control [9]: significant difference for ESI-09 when injected at a concentration that is above its CAC | SPR signal with HSA relative to HSA and DMSO control ([9]; 250 μM ESI-09 with 25 μM HSA): no significant SPR signal increase | SPR signal with HSA relative to HSA and DMSO reference ([9]; 500 μM ESI-09 with 25 μM HSA): SPR signal significantly increases

CN(C)c1cccc2c(S(=O)(=O)N[C@@H](CCCN=C(N)N)C(=O)O)cccc12 [DanR, dansyl-arginine]
Kd ([5]; read-out: Kd for HSA Sudlow's Site I, fluorescence titration): ~25 µM

From paper PMC7255057 (Journal of medicinal chemistry, 2019)
